In article PMC6605687 (The Journal of General Physiology, 2019):
Positions count from the first letter of the chain named.

Columns and labels:
[1] = molecular target: T1, rP2X2 Lys188Gln (Rattus norvegicus, UniProt P49653, K188Q); assay: Two-electrode voltage clamp, oocytes expressing rP2X2 Lys188Gln; format: cell-based
T1 sequence (P49653 1-472 K188Q): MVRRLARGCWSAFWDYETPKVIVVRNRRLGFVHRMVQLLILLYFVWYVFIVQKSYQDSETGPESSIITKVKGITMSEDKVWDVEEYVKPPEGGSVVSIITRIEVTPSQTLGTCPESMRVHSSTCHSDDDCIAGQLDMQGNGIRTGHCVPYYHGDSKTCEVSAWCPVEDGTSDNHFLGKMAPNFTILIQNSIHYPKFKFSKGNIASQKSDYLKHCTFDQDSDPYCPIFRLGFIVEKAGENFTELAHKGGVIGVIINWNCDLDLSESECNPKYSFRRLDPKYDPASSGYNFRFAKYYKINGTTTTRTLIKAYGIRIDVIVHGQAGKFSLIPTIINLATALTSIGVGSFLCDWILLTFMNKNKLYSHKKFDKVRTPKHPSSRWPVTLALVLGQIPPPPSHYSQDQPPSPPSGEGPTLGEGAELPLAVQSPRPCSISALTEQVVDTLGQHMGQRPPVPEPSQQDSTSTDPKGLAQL
Summary of the method: (§1)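 Mutations were made by site-directed mutagenesis. Xenopus oocytes were injected with rP2X2 mRNA and incubated in L-15 at 18°C. Two-electrode voltage clamp was done 1–2 days later at −40 mV under ND96 perfusion (pH 7.4). ATP concentration-response currents were normalised and fitted to a one-component Hill equation for EC50 and Hill coefficient. Results are mean ± SEM, tested by one-way ANOVA with Dunnett's test against WT.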

[2] = molecular target: T2, rP2X2 Lys308Gln (Rattus norvegicus, UniProt P49653, K308Q); assay: Two-electrode voltage clamp, oocytes expressing rP2X2 Lys308Gln; format: cell-based
T2 sequence (P49653 1-472 K308Q): T1 sequence (P49653 1-472 K188Q) with Q188K, K308Q
Summary of the method: as §1

EC50 [1]: 8.7 mM
EC50 [2]: 5.8 mM
SMILES: Nc1ncnc2c1ncn2[C@@H]1O[C@H](COP(=O)(O)OP(=O)(O)OP(=O)(O)O)[C@@H](O)[C@H]1O [ATP, Adenosine 5′-triphosphate]
